Measured values reported in ChEMBL document CHEMBL4346701, “Synthesis and biological evaluation of tryptophan-derived rhodanine derivatives as PTP1B inhibitors and anti-bacterial agents” (Eur J Med Chem, 2019).
In brackets after ≈: the same amount, converted by molar mass.

How the values were obtained:
[1] = system: Staphylococcus aureus; experiment: Antibacterial activity against Methicillin-resistant Staphylococcus aureus CCARM 3167 assessed as reduction in bacterial cell growth incubated for 24 hrs by ELISA; format: functional; details: CCARM 3167, 24 h
How it was run: (§1)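 MICs determined by serial dilution in 96-well microtiter plates. The strain panel included Gram-positive S. aureus strains and multidrug-resistant clinical isolates. Gatifloxacin, moxifloxacin, norfloxacin and oxacillin served as antibacterial positive controls.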

[2] = system: Staphylococcus aureus; experiment: Antibacterial activity against Staphylococcus aureus KCTC209 assessed as reduction in bacterial cell growth incubated for 24 hrs by ELISA; format: functional; details: KCTC209, 24 h; how it was run: as §1
[3] = system: Candida albicans; experiment: Antifungal activity against Candida albicans 7535 assessed as reduction in bacterial cell growth incubated for 24 hrs by ELISA; format: functional; details: Candida albicans, 7535, 24 h
How it was run: (§2)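 MIC determined by serial dilution in 96-well microtiter plates. Strains used were E. coli 1924 and P. aeruginosa 2742 (Gram-negative), S. mutans 3289 (Gram-positive) and the fungus C. albicans 7535. Gatifloxacin, moxifloxacin, norfloxacin and oxacillin served as antibacterial reference agents, and fluconazole as the antifungal reference.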

[4] = system: Staphylococcus aureus; experiment: Antibacterial activity against Quinolone-resistant Staphylococcus aureus CCARM 3519 assessed as reduction in bacterial cell growth incubated for 24 hrs by ELISA; format: functional; details: CCARM 3519, 24 h; how it was run: as §1
[5] = system: Pseudomonas aeruginosa; experiment: Antibacterial activity against Pseudomonas aeruginosa 2742 assessed as reduction in bacterial cell growth incubated for 24 hrs by ELISA; format: functional; details: Pseudomonas aeruginosa, 2742, 24 h; how it was run: as §2
[6] = system: Staphylococcus aureus; experiment: Antibacterial activity against Staphylococcus aureus KCTC503 assessed as reduction in bacterial cell growth incubated for 24 hrs by ELISA; format: functional; details: KCTC503, 24 h; how it was run: as §1
[7] = system: Streptococcus mutans; experiment: Antibacterial activity against Streptococcus mutans KCTC3289 assessed as reduction in bacterial cell growth incubated for 24 hrs by ELISA; format: functional; details: KCTC3289, 24 h; how it was run: as §2
[8] = system: Staphylococcus aureus; experiment: Antibacterial activity against Methicillin-resistant Staphylococcus aureus CCARM 3506 assessed as reduction in bacterial cell growth incubated for 24 hrs by ELISA; format: functional; details: CCARM 3506, 24 h; how it was run: as §1
[9] = system: Staphylococcus aureus; experiment: Antibacterial activity against Staphylococcus aureus RN4220 assessed as reduction in bacterial cell growth incubated for 24 hrs by ELISA; format: functional; details: RN4220, 24 h; how it was run: as §1
[10] = system: Staphylococcus aureus; experiment: Antibacterial activity against Quinolone-resistant Staphylococcus aureus CCARM 3505 assessed as reduction in bacterial cell growth incubated for 24 hrs by ELISA; format: functional; details: CCARM 3505, 24 h; how it was run: as §1
[11] = target: T1, Tyrosine-protein phosphatase non-receptor type 1 (Homo sapiens, UniProt P18031); experiment: Inhibition of human recombinant GST-tagged PTP1B expressed in Escherichia coli BL21 (DE3) using pNPP as substrate measured for 2 mins by colorimetric analysis
T1 sequence (P18031 whole entry): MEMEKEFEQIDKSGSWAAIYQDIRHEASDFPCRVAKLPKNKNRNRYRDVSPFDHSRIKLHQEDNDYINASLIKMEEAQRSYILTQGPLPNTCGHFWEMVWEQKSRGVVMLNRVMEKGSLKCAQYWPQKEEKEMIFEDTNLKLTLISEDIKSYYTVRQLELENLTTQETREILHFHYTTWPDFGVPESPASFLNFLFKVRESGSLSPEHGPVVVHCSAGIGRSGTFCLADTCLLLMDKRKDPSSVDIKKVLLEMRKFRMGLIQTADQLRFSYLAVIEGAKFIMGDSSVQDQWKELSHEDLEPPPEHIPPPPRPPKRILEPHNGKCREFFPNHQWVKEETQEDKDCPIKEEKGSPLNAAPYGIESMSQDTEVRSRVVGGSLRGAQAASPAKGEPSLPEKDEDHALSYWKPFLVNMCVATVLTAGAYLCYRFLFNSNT

[12] = system: Escherichia coli; experiment: Antibacterial activity against Escherichia coli 1924 assessed as reduction in bacterial cell growth incubated for 24 hrs by ELISA; format: functional; details: Escherichia coli, 1924, 24 h; how it was run: as §2

| SMILES | MIC [1] | MIC [2] | MIC [3] | MIC [4] | MIC [5] | MIC [6] | MIC [7] | MIC [8] | MIC [9] | MIC [10] | IC50 [11] | MIC [12] |
| --- | --- | --- | --- | --- | --- | --- | --- | --- | --- | --- | --- | --- |
| COc1cc(/C=C2\SC(=S)N(C(Cc3c[nH]c4ccccc34)C(=O)O)C2=O)ccc1OCc1ccc(C)cc1 (configuration not stated) | 4 µg/mL (≈ 7.16 µM) | 2 µg/mL (≈ 3.58 µM) | > 64 µg/mL | 8 µg/mL (≈ 14.3 µM) | > 64 µg/mL | 4 µg/mL (≈ 7.16 µM) | 2 µg/mL (≈ 3.58 µM) | 2 µg/mL (≈ 3.58 µM) | 2 µg/mL (≈ 3.58 µM) | 2 µg/mL (≈ 3.58 µM) | 3.6 µM | 2 µg/mL (≈ 3.58 µM) |
| COc1cc(/C=C2\SC(=S)N(C(Cc3c[nH]c4ccccc34)C(=O)O)C2=O)ccc1OCc1ccc(Cl)cc1 (configuration not stated) | 4 µg/mL (≈ 6.91 µM) | 4 µg/mL (≈ 6.91 µM) | > 64 µg/mL | 4 µg/mL (≈ 6.91 µM) | > 64 µg/mL | 4 µg/mL (≈ 6.91 µM) | 4 µg/mL (≈ 6.91 µM) | 4 µg/mL (≈ 6.91 µM) | 2 µg/mL (≈ 3.45 µM) | 4 µg/mL (≈ 6.91 µM) | 4.36 µM | 4 µg/mL (≈ 6.91 µM) |
| O=C(O)C(Cc1c[nH]c2ccccc12)N1C(=O)/C(=C/c2ccc(OCc3ccccc3)cc2)SC1=S (configuration not stated) | 8 µg/mL (≈ 15.5 µM) | 8 µg/mL (≈ 15.5 µM) | > 64 µg/mL | 8 µg/mL (≈ 15.5 µM) | > 64 µg/mL | 8 µg/mL (≈ 15.5 µM) | 4 µg/mL (≈ 7.77 µM) | 8 µg/mL (≈ 15.5 µM) | 4 µg/mL (≈ 7.77 µM) | 8 µg/mL (≈ 15.5 µM) | 5.52 µM | 8 µg/mL (≈ 15.5 µM) |
| COc1cc(/C=C2\SC(=S)N(C(Cc3c[nH]c4ccccc34)C(=O)O)C2=O)ccc1OCc1ccccc1 (configuration not stated) | 8 µg/mL (≈ 14.7 µM) | 8 µg/mL (≈ 14.7 µM) | > 64 µg/mL | 16 µg/mL (≈ 29.4 µM) | > 64 µg/mL | 8 µg/mL (≈ 14.7 µM) | 8 µg/mL (≈ 14.7 µM) | 8 µg/mL (≈ 14.7 µM) | 8 µg/mL (≈ 14.7 µM) | 8 µg/mL (≈ 14.7 µM) | 5.77 µM | 16 µg/mL (≈ 29.4 µM) |
| COc1cc(/C=C2\SC(=S)N(C(Cc3c[nH]c4ccccc34)C(=O)O)C2=O)ccc1OCc1ccc(Br)cc1 (configuration not stated) | 4 µg/mL (≈ 6.41 µM) | 4 µg/mL (≈ 6.41 µM) | > 64 µg/mL | 8 µg/mL (≈ 12.8 µM) | > 64 µg/mL | 4 µg/mL (≈ 6.41 µM) | 8 µg/mL (≈ 12.8 µM) | 4 µg/mL (≈ 6.41 µM) | 4 µg/mL (≈ 6.41 µM) | 4 µg/mL (≈ 6.41 µM) | 3.18 µM | 8 µg/mL (≈ 12.8 µM) |
| O=C(O)C(Cc1c[nH]c2ccccc12)N1C(=O)/C(=C/c2cccc(OCc3ccc(Cl)cc3Cl)c2)SC1=S (configuration not stated) | 8 µg/mL (≈ 13.7 µM) | 4 µg/mL (≈ 6.85 µM) | > 64 µg/mL | 4 µg/mL (≈ 6.85 µM) | > 64 µg/mL | 8 µg/mL (≈ 13.7 µM) | 4 µg/mL (≈ 6.85 µM) | 8 µg/mL (≈ 13.7 µM) | 4 µg/mL (≈ 6.85 µM) | 4 µg/mL (≈ 6.85 µM) | 1.7 µM | 8 µg/mL (≈ 13.7 µM) |
